Experimental data from ChEMBL document CHEMBL2380219, “Physalin A induces apoptotic cell death and protective autophagy in HT1080 human fibrosarcoma cells” (J Nat Prod, 2013).

Columns and labels:
PBMC = experiment: Cytotoxicity against human PBMC at 40 to 80 uM after 24 to 48 hrs by MTT assay; type: cell-based
Procedure, shortened: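 hPBMC from fresh blood of three healthy male volunteers, isolated on Ficoll-Hypaque (1.077 g/mL) at 900g for 30 min and washed, then seeded in complete RPMI-1640. Exposed to 10–80 μM for 24 and 48 h, with DMSO below 0.05%. MTT was read at 492 nm after formazan in DMSO. Inhibition % = (control−sample)/(control−blank)×100; mean ± SD, three independent experiments.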

HT-1080 = experiment: Cytotoxicity against human HT1080 cells assessed as growth inhibition after 24 hrs by MTT assay; type: functional, cell-based; details: HT-1080, 24 h

SMILES	Activity (PBMC)	IC50 (HT-1080)
CC(=O)O[C@H]1C(=O)[C@@]2(C)[C@H]([C@H](OC(=O)c3ccccc3)[C@]3(O)C[C@H](OC(=O)[C@H](O)[C@@H](NC(=O)c4ccccc4)c4ccccc4)C(C)=C1C3(C)C)[C@]1(OC(C)=O)CO[C@@H]1C[C@@H]2O [PACLITAXEL]	Non-toxic	6 µM
O=c1[nH]cc(F)c(=O)[nH]1 [FLUOROURACIL]	Non-toxic	70.8 µM
